# Measured values taken from PMC9870662 (Medicinal Chemistry Research, 2023).
# Read-outs that look alike come from different tables or passages of the source.
# Legend:
# [1] = tested on: male NMRI mice; assay: Acetic acid-induced writhing test; assay type: in vivo; details: for Response (n) Mean ± SD: number of writhing responses during 30 min, eight mice; for ED50: Mus musculus, ip, read-out: Estimated ED50 (mg/kg) (95% Confidence Interval); for Estimated ED50 (mg/kg) (95% Confidence Interval): i.p., nonlinear regression of log dose-response curve
# [2] = tested on: MCF-7 breast cancer cell line; assay: MTT cytotoxicity assay; assay type: cell-based; details: for inhibition at 10 µM: Homo sapiens, MCF7, 72 h, read-out: % Inhibition (10 µM); for % Inhibition (10 µM): MCF-7, 72 h, MTT
# Summary of the method: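 MCF-7 cells from IBRC seeded in RPMI1640 at 37 °C, 5% CO2, high humidity. After one day, medium replaced with medium containing test compound; celecoxib as reference, plain medium as control. Incubated 72 h, then MTT added for 4 h at 37 °C. Supernatant removed, cells exposed to DMSO 20 min at 37 °C, absorbance read at 570 nm.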
# [3] = target: T1, Ovine COX-1 (Ovis aries, UniProt P05979); assay: COX-1 enzyme inhibition assay; assay type: biochemical
# T1 sequence (P05979 25-600): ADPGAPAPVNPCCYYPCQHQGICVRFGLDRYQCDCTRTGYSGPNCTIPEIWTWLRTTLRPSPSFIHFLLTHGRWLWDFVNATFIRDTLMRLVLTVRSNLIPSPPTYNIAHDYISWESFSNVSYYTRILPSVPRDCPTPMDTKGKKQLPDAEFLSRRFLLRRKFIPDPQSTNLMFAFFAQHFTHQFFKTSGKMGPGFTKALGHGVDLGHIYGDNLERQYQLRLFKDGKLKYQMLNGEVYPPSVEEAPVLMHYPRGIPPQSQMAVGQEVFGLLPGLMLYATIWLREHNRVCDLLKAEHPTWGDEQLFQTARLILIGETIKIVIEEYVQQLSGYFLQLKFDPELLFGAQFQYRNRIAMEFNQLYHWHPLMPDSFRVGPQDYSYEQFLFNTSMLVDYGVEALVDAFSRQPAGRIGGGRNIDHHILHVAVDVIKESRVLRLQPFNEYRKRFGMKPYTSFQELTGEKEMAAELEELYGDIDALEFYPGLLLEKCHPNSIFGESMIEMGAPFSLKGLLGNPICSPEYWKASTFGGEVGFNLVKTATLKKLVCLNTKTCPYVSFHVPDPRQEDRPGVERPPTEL
# [4] = target: T2, Human recombinant COX-2 (Homo sapiens, UniProt P35354); assay: biochemical
# T2 sequence (P35354 18-604): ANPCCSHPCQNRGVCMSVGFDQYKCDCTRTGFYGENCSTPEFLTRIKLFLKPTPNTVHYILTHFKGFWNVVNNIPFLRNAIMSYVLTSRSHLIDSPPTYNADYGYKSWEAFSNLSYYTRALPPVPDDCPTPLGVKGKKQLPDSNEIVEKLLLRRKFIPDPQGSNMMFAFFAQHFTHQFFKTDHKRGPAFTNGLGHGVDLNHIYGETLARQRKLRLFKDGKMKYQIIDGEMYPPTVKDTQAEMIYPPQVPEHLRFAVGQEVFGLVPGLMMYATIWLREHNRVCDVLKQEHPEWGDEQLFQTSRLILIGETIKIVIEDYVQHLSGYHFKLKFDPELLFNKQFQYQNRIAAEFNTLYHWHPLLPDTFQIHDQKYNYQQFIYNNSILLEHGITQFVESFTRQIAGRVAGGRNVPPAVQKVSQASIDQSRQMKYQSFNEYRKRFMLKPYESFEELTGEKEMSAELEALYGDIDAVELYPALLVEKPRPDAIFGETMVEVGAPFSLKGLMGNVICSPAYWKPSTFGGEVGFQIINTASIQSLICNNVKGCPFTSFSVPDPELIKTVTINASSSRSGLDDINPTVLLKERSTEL
# [5] = read-out: IC50 in µM Ovine COX-1, fluorescent enzyme kit
# [6] = read-out: IC50 in µM Human recombinant COX-2
Compound,Response (n) Mean ± SD ([1]; 10 mg/kg i.p.),Response (n) Mean ± SD ([1]; 20 mg/kg i.p.),Response (n) Mean ± SD ([1]; 40 mg/kg i.p.),Response (n) Mean ± SD ([1]; 80 mg/kg i.p.),ED50 [1] [mg/kg],inhibition at 10 µM [2] [%],IC50 [3] [µM],IC50 [4] [µM],Selectivity Index (SI) ([4]; COX-1 vs COX-2),Response (n) Mean ± SD ([1]; 5 mg/kg i.p.),"IC50 [3, 5] [µM]",Selectivity Index (SI) [4],"IC50 [4, 6] [µM]",Estimated ED50 (mg/kg) (95% Confidence Interval) [1],% Inhibition (10 µM) [2] [%]
"Cc1ccc(-c2cc(C(F)(F)F)nn2-c2ccc(S(N)(=O)=O)cc2)cc1 [Celecoxib, reference compound]",33.62 ± 1.79,26.37 ± 2.86,13.75 ± 2.72,7.37 ± 2.39,20.2,75.8,,,,,,,,,
"CS(=O)(=O)c1ccc(-c2cc(-c3ccccc3)n3c(n2)nc2ccccc23)cc1 [Compound 5a, 2-(4-(Methylsulfonyl)phenyl)-4-phenylbenzo[4,5]imidazo[1,2-a]pyrimidine]",20.75 ± 3.07,17.25 ± 2.95,12.63 ± 2.64,10.00 ± 1.50,8.65,53.3,6.1,0.05,122,25 ± 1.58,,,,,
"Cc1ccccc1-c1cc(-c2ccc(S(C)(=O)=O)cc2)nc2nc3ccccc3n12 [Compound 5b, 2-(4-(Methylsulfonyl)phenyl)-4-(o-tolyl)benzo[4,5]imidazo[1,2-a]pyrimidine]",,,,,,76.9,48.3,> 100,,,,,,,
"Cc1cccc(-c2cc(-c3ccc(S(C)(=O)=O)cc3)nc3nc4ccccc4n23)c1 [Compound 5c, 2-(4-(Methylsulfonyl)phenyl)-4-(m-tolyl)benzo[4,5]imidazo[1,2-a]pyrimidine]",,,,,,76,24,> 100,,,,,,,
"Cc1ccc(-c2cc(-c3ccc(S(C)(=O)=O)cc3)nc3nc4ccccc4n23)cc1 [Compound 5d, 2-(4-(Methylsulfonyl)phenyl)-4-(p-tolyl)benzo[4,5]imidazo[1,2-a]pyrimidine]",17.88 ± 4.28,14.75 ± 4.47,13.25 ± 2.59,10.25 ± 2.73,5.75,78.2,40.8,0.68,60,18.63 ± 5.87,,,,,
"COc1ccccc1-c1cc(-c2ccc(S(C)(=O)=O)cc2)nc2nc3ccccc3n12 [Compound 5e, 4-(2-Methoxyphenyl)-2-(4-(methylsulfonyl)phenyl)benzo[4,5]imidazo[1,2-a]pyrimidine]",36.63 ± 1.41,28.25 ± 3.99,19.13 ± 3.76,15 ± 1.58,29,74.3,6.9,0.06,115,38.38 ± 1.32,,,,,
"COc1cccc(-c2cc(-c3ccc(S(C)(=O)=O)cc3)nc3nc4ccccc4n23)c1 [Compound 5f, 4-(3-Methoxyphenyl)-2-(4-(methylsulfonyl)phenyl)benzo[4,5]imidazo[1,2-a]pyrimidine]",,,,,,75.4,> 100,> 100,,,,,,,
"COc1ccc(-c2cc(-c3ccc(S(C)(=O)=O)cc3)nc3nc4ccccc4n23)cc1 [Compound 5g, 4-(4-Methoxyphenyl)-2-(4-(methylsulfonyl)phenyl)benzo[4,5]imidazo[1,2-a]pyrimidine]",36.63 ± 1.32,29.13 ± 6.27,21.88 ± 3.37,13.63 ± 1.32,32.1,79.6,> 100,5.4,> 18.5,,,,,,
"COc1ccc(-c2cc(-c3ccc(S(C)(=O)=O)cc3)nc3nc4ccccc4n23)cc1OC [Compound 5h, 4-(3,4-Dimethoxyphenyl)-2-(4-(methylsulfonyl)phenyl)benzo[4,5]imidazo[1,2-a]pyrimidine]",,,,,,79.3,13.9,> 100,,,,,,,
"COc1cc(-c2cc(-c3ccc(S(C)(=O)=O)cc3)nc3nc4ccccc4n23)cc(OC)c1OC [Compound 5i, 4-(3,4,5-Trimethoxyphenyl)-2-(4-(methylsulfonyl)phenyl)benzo[4,5]imidazo[1,2-a] pyrimidine]",39.25 ± 2.38,30.87 ± 3.82,24.62 ± 3.04,15.87 ± 3.18,40.1,77.9,16.3,0.58,28.1,,,,,,
"CS(=O)(=O)c1ccc(-c2cc(-c3ccccc3F)n3c(n2)nc2ccccc23)cc1 [Compound 5j, 4-(2-Flourophenyl)-2-(4-(methylsulfonyl)phenyl)benzo[4,5]imidazo[1,2-a]pyrimidine]",25.88 ± 2.98,19.88 ± 3.06,16.75 ± 3.11,13.38 ± 2.45,,,,,,33.75 ± 1.39,14,50,0.28,15.34 (13.14–17.89) mg/kg,76.73
"CS(=O)(=O)c1ccc(-c2cc(-c3cccc(F)c3)n3c(n2)nc2ccccc23)cc1 [Compound 5k, 4-(3-Flourophenyl)-2-(4-(methylsulfonyl)phenyl)benzo[4,5]imidazo[1,2-a]pyrimidine]",32.38 ± 2.34,25.38 ± 3.43,17.63 ± 4.79,11.88 ± 3.18,,,,,,,> 100,,5.8,22.80 (20.03–25.92) mg/kg,58.73
"CS(=O)(=O)c1ccc(-c2cc(-c3ccc(F)cc3)n3c(n2)nc2ccccc23)cc1 [Compound 5l, 4-(4-Flourophenyl)-2-(4-(methylsulfonyl)phenyl)benzo[4,5]imidazo[1,2-a]pyrimidine]",34.25 ± 1.71,26.13 ± 2.67,19.25 ± 4.32,11.75 ± 1.48,,,,,,,38.8,,0.69,25.26 (22.90–27.91) mg/kg,56.67
"CS(=O)(=O)c1ccc(-c2cc(-c3ccccc3Cl)n3c(n2)nc2ccccc23)cc1 [Compound 5m, 4-(2-Chlorophenyl)-2-(4-(methylsulfonyl)phenyl)benzo[4,5]imidazo[1,2-a]pyrimidine]",,,,,,51.3,15.2,> 100,,,,,,,
"CS(=O)(=O)c1ccc(-c2cc(-c3cccc(Cl)c3)n3c(n2)nc2ccccc23)cc1 [Compound 5n, 4-(3-Chlorophenyl)-2-(4-(methylsulfonyl)phenyl)benzo[4,5]imidazo[1,2-a]pyrimidine]",23.50 ± 3.20,19.88 ± 4.11,15.75 ± 4.35,11.50 ± 3.77,12.1,72.7,10.4,0.24,43.3,28.50 ± 4.72,,,,,
"CS(=O)(=O)c1ccc(-c2cc(-c3ccc(Cl)cc3)n3c(n2)nc2ccccc23)cc1 [Compound 5o, 4-(4-Chlorophenyl)-2-(4-(methylsulfonyl)phenyl)benzo[4,5]imidazo[1,2-a]pyrimidine]",,,,,,72.3,17.8,> 100,,,,,,,
